Here are results for 13 compounds from ChEMBL document CHEMBL1144876, “Benzodiazepines as potent and selective bradykinin B1 antagonists” (J Med Chem, 2003).

The target in series [1] is T1, B1 bradykinin receptor (Rattus norvegicus, UniProt P97583).
T1 sequence (P97583 whole entry): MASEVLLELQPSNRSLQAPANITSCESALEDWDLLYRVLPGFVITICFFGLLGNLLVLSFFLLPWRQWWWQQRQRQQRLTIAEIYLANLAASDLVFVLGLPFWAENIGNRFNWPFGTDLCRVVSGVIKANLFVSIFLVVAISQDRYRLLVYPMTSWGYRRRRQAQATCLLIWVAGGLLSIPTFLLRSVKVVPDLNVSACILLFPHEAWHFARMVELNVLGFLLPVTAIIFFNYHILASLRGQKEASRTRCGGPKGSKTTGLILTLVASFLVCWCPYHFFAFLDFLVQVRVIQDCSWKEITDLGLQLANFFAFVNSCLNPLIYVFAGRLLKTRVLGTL
The series is described as follows: Compound was tested for inhibition against rat Bradykinin receptor B1 using FLIPR assay.

Series [2] concerns the target T1, B1 bradykinin receptor. The series is described as follows: Compound was tested for inhibition against rat Bradykinin receptor B1. In short, it runs like this: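 Radioligand binding using the appropriate radioligand on CHO cells stably expressing rat bradykinin B1 receptor; Ki (nM) determined radiometrically; interassay variability about 10%.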
The nature of series [3]: Half life after intravenous administration in rat. It counts as ADME, organism-based. Conditions: in vivo.
Series [4] can be described thus: Oral bioavailability in rat. Conditions: in vivo. The format is ADME, organism-based.
In series [5] the target is T2, B1 bradykinin receptor (Homo sapiens, UniProt P46663).
T2 sequence (P46663 whole entry): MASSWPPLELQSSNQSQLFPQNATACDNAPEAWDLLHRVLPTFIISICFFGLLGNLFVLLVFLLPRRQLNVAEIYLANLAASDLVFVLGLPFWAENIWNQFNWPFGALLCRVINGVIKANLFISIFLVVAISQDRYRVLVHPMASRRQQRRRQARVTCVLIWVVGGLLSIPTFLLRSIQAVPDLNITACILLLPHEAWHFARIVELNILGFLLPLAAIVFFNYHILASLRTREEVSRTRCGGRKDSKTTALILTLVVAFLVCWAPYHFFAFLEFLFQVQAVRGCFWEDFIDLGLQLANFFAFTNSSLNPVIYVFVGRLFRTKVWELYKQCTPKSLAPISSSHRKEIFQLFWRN
The series is described as follows: Compound was tested for inhibition against human bradykinin B1 receptor using FLIPR assay.

Series [6] addresses T2, B1 bradykinin receptor. Kind of series: Inhibition of human bradykinin B1 receptor.

The term IC50 denotes the concentration that gives 50% inhibition. The Ki is the dissociation constant of the complex between target and ligand, obtained from inhibition or displacement. As a reminder, the half-life is the time in which the quantity being followed falls by half. Read a low half-life as rapid decline. By bioavailability is commonly meant the share of a dose that reaches the circulation, judged against a reference dose that is usually intravenous. Lower therefore signals poor availability. `CCCN1C(=O)[C@H](NC(=O)Nc2ccc(N3CCN(c4ccncc4)CC3)cc2)N=C(CCc2ccccc2)c2ccccc21`: the half-maximal inhibitory concentration (IC50) at B1 bradykinin receptor [1] stood at 2.8 nM. The Ki at B1 bradykinin receptor [2] is 0.92 nM. In series [3], the half-life was 2.7 h. Also, the bioavailability in series [4] was 3.4%.

`CCCN1C(=O)[C@H](NC(=O)Nc2ccc(N3CCC(N4CCCCC4)CC3)cc2)N=C(C2CCCCC2)c2ccccc21`: the concentration for half-maximal inhibition (IC50) against B1 bradykinin receptor [1] was found to be 59 nM; against B1 bradykinin receptor [5] it was 24.7 nM. Moreover, the Ki on B1 bradykinin receptor [2] stood at 18.3 nM; at B1 bradykinin receptor [6] it was 5.73 nM. In series [3], this compound showed a half-life of 3.2 h. Moreover, the bioavailability in series [4] was determined as 10%.

With `CCCN1C(=O)[C@H](NC(=O)Nc2ccc(N3CCC(N4CCCCC4)CC3)cc2)N=C(CCc2ccccc2)c2ccccc21`, the IC50 was 7.25 nM on B1 bradykinin receptor [1] and 4.83 nM against B1 bradykinin receptor [5]. For the same compound, the Ki at B1 bradykinin receptor [2] amounted to 1.97 nM; on B1 bradykinin receptor [6], 1.37 nM. The compound further showed a half-life in series [3] of 2.4 h. In series [4], the bioavailability stood at 4.9%.

Take `CCCN1C(=O)[C@H](NC(=O)Nc2ccc(N3CCN(c4ccncc4)CC3)cc2)N=C(C2CCCCC2)c2ccccc21`: the IC50 at B1 bradykinin receptor [1] was determined as 24.2 nM; against B1 bradykinin receptor [5] it was 8 nM. Further, the Ki at B1 bradykinin receptor [6] is 1.33 nM. Moreover, in series [3], the half-life was 2.3 h. The bioavailability in series [4] amounted to 2.5%.

As for `CCCN1C(=O)[C@H](NC(=O)Nc2ccc(N3CCC(N4CCCCC4)CC3)cc2)N=C(c2ccc(C)cc2)c2ccccc21`, the values for the half-inhibitory concentration (IC50) on B1 bradykinin receptor [1] and against B1 bradykinin receptor [5] were 27 nM and 64.5 nM, respectively. In addition, the inhibitory constant (Ki) on B1 bradykinin receptor [2] came out at 17 nM; on B1 bradykinin receptor [6] it was 13.4 nM. The half-life in series [3] is 4.3 h. In series [4], this compound showed a bioavailability of 32%.

In turn, `CCCN1C(=O)[C@@H](NC(=O)Nc2ccc(N3CCC(N4CCCCC4)CC3)cc2)N=C(C2CCCCC2)c2ccccc21` returned an IC50 against B1 bradykinin receptor [5] of 2200 nM. For the same compound, the affinity at B1 bradykinin receptor [6], expressed as Ki, was 1020 nM.

In turn, `CCCN1C(=O)C(NC(=O)Nc2ccc(N3CCN(c4ccccc4)CC3)cc2)N=C(C2CCCCC2)c2ccccc21` (configuration not stated) registered an inhibitory constant (Ki) on B1 bradykinin receptor [6] of more than 10000 nM.

`CCCN1C(=O)C(NC(=O)Nc2ccc(N3CCN(c4ccccn4)CC3)cc2)N=C(C2CCCCC2)c2ccccc21` (configuration not stated) returned a Ki at B1 bradykinin receptor [6] of 97.5 nM.

For `CCCN1C(=O)C(NC(=O)Nc2ccc(N3CCCCC3)cc2)N=C(C2CCCCC2)c2ccccc21` (configuration not stated), the Ki at B1 bradykinin receptor [6] is more than 10000 nM.

As to `CCCN1C(=O)C(NC(=O)Nc2ccc(N3CCN(c4cccnc4)CC3)cc2)N=C(C2CCCCC2)c2ccccc21` (configuration not stated), the Ki on B1 bradykinin receptor [6] is 85 nM.

Compound `O=C(CCCN1C(=O)CN=C(C2CCCCC2)c2ccccc21)Nc1ccc(N2CCC(N3CCCCC3)CC2)cc1` displayed a Ki at B1 bradykinin receptor [6] of 141 nM.

For the compound `CCCN1C(=O)C(NC(=O)Nc2ccc(N3CCC(c4ccncc4)CC3)cc2)N=C(CCc2ccccc2)c2ccccc21` (configuration not stated), at B1 bradykinin receptor [6], the affinity corresponds to a Ki of 55 nM.

In the case of `CCCN1C(=O)C(NC(=O)Nc2ccc(N3CCC(N(C)C)CC3)cc2)N=C(C2CCCCC2)c2ccccc21` (configuration not stated), the concentration for half-maximal inhibition (IC50) at B1 bradykinin receptor [5] was 164 nM. For the same compound, the inhibition constant Ki at B1 bradykinin receptor [6] is 28 nM.
